Measured values: publication PMC4339026 (Biopolymers, 2014)

Legend:
Format in all cases: biochemical
ADAM17 = ADAM17 (Homo sapiens, UniProt P78536); test: Selectivity testing against zinc metalloproteases: ADAM17; conditions: read-out: IC50 ADAM17; n = 3 Mean ± SD
MMP-13 = MMP-13 (Homo sapiens, UniProt P45452); test: Selectivity testing against zinc metalloproteases: MMP-13; conditions: read-out: IC50 MMP-13; n = 3 Mean ± SD
meprin β [1] = target: T1, meprin β (Homo sapiens, UniProt Q16820); test: Meprin β HTS FRET assay, dose response
T1 sequence (Q16820 62-614 limits assumed): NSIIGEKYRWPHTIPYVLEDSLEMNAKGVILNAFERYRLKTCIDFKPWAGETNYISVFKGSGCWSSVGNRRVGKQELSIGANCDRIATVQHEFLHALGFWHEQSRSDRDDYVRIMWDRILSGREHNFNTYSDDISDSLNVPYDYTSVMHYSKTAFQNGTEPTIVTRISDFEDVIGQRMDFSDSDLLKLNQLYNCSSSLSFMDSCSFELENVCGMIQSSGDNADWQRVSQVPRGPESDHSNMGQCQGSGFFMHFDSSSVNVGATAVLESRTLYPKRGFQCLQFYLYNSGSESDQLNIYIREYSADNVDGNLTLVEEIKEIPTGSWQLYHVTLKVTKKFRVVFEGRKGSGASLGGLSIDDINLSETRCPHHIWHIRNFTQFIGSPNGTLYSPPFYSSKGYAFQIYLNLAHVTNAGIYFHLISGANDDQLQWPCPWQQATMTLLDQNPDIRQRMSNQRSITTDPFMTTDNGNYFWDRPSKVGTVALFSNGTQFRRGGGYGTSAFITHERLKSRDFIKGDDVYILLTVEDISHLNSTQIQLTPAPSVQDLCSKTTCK
In short: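 Trypsin-activated meprin β (trypsin removed on immobilized ovomucoid) in 50 mM Hepes, 0.01% Brij-35, pH 7.5, added as 2x (0.15 nM) solution. Pin-transferred inhibitor was preincubated 30 min at RT. 2x (20 μM) (MCA)-EDEDED-(K-ε-DNP) was then added, run 1 h at RT, and read at ex 324/em 393 nm. A 3-fold dilution series was run in quadruplicate, and % inhibition was fitted with a 4-parameter equation. DMSO final was 0.1% or 1.0%.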

MMP-2 = target: T2, MMP-2 (Homo sapiens, UniProt P08253); test: Selectivity testing against zinc metalloproteases: MMP-2; conditions: read-out: IC50 MMP-2; n = 3 Mean ± SD
T2 sequence (P08253 110-660): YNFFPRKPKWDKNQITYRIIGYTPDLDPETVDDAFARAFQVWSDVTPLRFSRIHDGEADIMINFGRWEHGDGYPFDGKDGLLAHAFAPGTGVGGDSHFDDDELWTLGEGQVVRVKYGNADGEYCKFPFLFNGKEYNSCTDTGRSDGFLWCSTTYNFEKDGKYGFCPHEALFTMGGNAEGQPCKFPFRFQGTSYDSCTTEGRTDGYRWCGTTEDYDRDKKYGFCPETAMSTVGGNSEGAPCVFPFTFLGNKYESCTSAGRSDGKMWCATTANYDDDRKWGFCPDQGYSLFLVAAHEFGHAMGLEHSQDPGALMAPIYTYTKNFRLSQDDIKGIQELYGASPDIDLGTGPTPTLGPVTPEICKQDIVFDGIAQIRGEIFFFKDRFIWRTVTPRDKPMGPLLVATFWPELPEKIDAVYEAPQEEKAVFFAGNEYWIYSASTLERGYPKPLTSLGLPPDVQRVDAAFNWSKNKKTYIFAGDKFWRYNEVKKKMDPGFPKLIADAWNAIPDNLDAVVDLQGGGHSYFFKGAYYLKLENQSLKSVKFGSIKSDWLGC

MMP-8 = MMP-8 (Homo sapiens, UniProt P22894); test: Selectivity testing against zinc metalloproteases: MMP-8; conditions: read-out: IC50 MMP-8; n = 3 Mean ± SD
Sequence of MMP-8 (P22894 101-467, species assumed): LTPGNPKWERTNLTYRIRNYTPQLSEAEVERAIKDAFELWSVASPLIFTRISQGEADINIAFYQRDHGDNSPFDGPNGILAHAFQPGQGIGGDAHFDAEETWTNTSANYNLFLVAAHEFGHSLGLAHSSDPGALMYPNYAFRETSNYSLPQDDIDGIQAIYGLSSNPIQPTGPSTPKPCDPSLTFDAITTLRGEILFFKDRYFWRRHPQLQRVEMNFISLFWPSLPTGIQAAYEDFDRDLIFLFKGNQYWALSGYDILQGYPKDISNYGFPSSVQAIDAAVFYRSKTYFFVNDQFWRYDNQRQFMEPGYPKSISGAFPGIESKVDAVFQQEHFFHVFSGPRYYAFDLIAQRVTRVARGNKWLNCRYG

MMP-9 = MMP-9 (Homo sapiens, UniProt P14780); test: Selectivity testing against zinc metalloproteases: MMP-9; conditions: read-out: IC50 MMP-9; n = 3 Mean ± SD
Sequence of MMP-9 (P14780 94-707, species assumed): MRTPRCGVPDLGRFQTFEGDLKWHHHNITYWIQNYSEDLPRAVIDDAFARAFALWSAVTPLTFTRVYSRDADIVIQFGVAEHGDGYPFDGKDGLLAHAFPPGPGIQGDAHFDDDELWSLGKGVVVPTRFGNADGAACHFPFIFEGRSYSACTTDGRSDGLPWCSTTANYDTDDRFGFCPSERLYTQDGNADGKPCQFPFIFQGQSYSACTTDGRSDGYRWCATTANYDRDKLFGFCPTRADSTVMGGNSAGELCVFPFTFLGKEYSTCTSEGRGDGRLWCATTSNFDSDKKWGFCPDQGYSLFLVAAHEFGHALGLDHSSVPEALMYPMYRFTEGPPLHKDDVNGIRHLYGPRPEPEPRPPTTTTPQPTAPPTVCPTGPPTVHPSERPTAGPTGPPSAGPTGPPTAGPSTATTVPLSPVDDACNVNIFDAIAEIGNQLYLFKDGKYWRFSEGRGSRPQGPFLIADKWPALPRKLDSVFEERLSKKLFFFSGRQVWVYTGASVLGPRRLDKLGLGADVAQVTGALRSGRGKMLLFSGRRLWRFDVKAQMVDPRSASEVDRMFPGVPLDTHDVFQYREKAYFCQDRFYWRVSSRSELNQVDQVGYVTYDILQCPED

meprin β [2] = target: T1, meprin β; test: Meprin β LOPAC pilot screen; conditions: 18 μM
meprin α = target: T3, meprin α (Homo sapiens, UniProt Q16819); test: Meprin α HTS FRET assay, dose response; conditions: read-out: IC50 Meprin α; selectivity testing; n = 3 Mean ± SD
T3 sequence (Q16819 66-653 limits assumed): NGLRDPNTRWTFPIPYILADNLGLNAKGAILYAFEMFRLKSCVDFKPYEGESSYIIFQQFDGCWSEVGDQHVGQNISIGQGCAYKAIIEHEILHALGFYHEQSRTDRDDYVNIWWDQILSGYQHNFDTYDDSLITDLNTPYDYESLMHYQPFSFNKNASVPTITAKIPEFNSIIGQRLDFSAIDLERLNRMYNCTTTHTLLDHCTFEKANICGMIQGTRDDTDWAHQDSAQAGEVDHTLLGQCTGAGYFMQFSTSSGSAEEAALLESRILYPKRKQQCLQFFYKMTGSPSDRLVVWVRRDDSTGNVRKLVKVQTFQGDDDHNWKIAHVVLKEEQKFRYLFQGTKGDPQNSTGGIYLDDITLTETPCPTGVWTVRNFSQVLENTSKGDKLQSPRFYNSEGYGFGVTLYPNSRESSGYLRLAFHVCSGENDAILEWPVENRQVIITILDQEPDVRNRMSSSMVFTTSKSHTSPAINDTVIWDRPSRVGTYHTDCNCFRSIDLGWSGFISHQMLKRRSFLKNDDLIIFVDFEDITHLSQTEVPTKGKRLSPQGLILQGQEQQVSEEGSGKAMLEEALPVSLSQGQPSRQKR
In short: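 Recombinant human Strep-tagged meprin α was expressed in baculovirus-infected BTI-TN-5B1-4 cells, trypsin-activated, then freed of trypsin. It was used as a 2x solution at 2.6 nM in 50 mM Hepes, 0.01% Brij-35, pH 7.5. Test compound was pre-incubated 30 min at RT, then 2x (MCA)-YVADAPK-(K-ε-DNP) at 20 μM was added for 1 h at RT. Read at ex 324/em 393 nm. 3-fold dilutions in quadruplicate; 4-parameter fit; 0.1% or 1.0% DMSO.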

MMP-14 = MMP-14 (Homo sapiens, UniProt P50281); test: Selectivity testing against zinc metalloproteases: MMP-14; conditions: read-out: IC50 MMP-14; n = 3 Mean ± SD

Sequence of ADAM17 (P78536 215-824, species assumed): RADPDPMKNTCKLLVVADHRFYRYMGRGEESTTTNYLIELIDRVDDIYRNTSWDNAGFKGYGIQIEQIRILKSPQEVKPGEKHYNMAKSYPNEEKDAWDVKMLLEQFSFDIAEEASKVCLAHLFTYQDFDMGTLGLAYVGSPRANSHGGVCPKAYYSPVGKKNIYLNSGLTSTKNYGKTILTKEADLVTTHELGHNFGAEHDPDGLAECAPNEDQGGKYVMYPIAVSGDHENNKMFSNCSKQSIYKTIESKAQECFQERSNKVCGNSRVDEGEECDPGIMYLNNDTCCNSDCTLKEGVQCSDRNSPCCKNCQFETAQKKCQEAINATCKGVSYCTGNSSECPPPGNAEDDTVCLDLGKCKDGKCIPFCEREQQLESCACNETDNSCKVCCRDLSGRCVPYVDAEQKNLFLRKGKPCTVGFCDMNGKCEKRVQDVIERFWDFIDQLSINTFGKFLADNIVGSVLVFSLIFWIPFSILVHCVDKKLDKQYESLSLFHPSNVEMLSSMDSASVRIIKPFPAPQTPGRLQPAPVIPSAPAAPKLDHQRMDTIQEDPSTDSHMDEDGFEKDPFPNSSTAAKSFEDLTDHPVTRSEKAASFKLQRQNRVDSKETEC

In the case of `O=C(Nc1cc(C(=O)Nc2ccc(S(=O)(=O)O)cc2S(=O)(=O)O)cc(C(=O)Nc2ccc(S(=O)(=O)O)cc2S(=O)(=O)O)c1)Nc1cc(C(=O)Nc2ccc(S(=O)(=O)O)cc2S(=O)(=O)O)cc(C(=O)Nc2ccc(S(=O)(=O)O)cc2S(=O)(=O)O)c1` [NF449, 4,4′,4″,4‴-[Carbonyl-bis[imino-5,1,3-benzenetriylbis-(carbonyl-imino)]]tetrakis(benzene-1,3-disulfonic acid)], the IC50 (ADAM17) is reported as 4.6 ± 0.3 µM, the IC50 (MMP-13) is reported as 40 ± 3 µM and the “meprin β dose response behaviour” value (meprin β [1]; dose response experiment, data not shown) is reported as “did not exhibit the same effect”. The “potency differential meprin β versus meprin α” value (meprin β [1]; ratio of IC50 values) was greater than 1000 fold, the “selectivity ratio meprin β versus MMP-8” value (meprin β [1]; ratio of IC50 values) was “approximately 12 fold” and the IC50 (meprin β [1]; read-out: IC50 Meprin β, selectivity testing, n = 3 Mean ± SD) was 0.07 ± 0.005 µM. For the same molecule, the IC50 (MMP-2) was 6 ± 0.5 µM, the IC50 (MMP-8) was 1 ± 0.1 µM and the IC50 (MMP-9) was 8.6 ± 0.7 µM. For the same molecule, the “% inhibition meprin β in pilot screen” value (meprin β [2]) was “negative inhibition values”, the “meprin β LOPAC pilot screen outcome” value (meprin β [2]; hit cutoff 25% inhibition) was “selective hits” and the IC50 (meprin α) was greater than 100 µM. It also gave an IC50 (MMP-14) of 18 ± 1.5 µM.
